In ChEMBL document CHEMBL3244325, “Diastereoisomeric N-tetrahydrofurfurylnoroxymorphones with opioid agonist--antagonist properties” (J Med Chem, 1977):

Legend:
Mus musculus [1] = organism: Mus musculus; assay: Inhibition of morphine-induced analgesia in mouse by tail clip method; format: functional
Method in brief: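 Mice dosed subcutaneously; morphine antagonism measured as suppression of morphine analgesia by a tail-clip-based procedure. AD50 in mg/kg estimated by graphical evaluation of log dose-response curves.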

[2] = Toxicity in sc dosed mouse; format: organism-based; conditions: in vivo
Method in brief: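 Acute toxicity in mice, expressed as LD50 calculated by the Litchfield and Wilcoxon method.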

Mus musculus [3] = assay: Analgesic activity in sc dosed mouse assessed as inhibition of phenylquinone-induced writhing; format: functional
Mus musculus [4] = assay: Ratio of morphine hydrochloride ED50 to compound ED50 for sc dosed mouse assessed as inhibition of phenylquinone-induced writhing; format: functional
Mus musculus [5] = assay: Analgesic activity in sc dosed mouse by tail clip method; format: functional
Mus musculus [6] = assay: Ratio of LD50 in sc dosed mouse to ED50 in sc dosed mouse by writhing test
Mus musculus [7] = assay: Analgesic activity in sc dosed mouse by hot plate method; format: functional

Work on `C=CCN1CC[C@]23c4c5ccc(O)c4O[C@H]2C(=O)CC[C@@]3(O)[C@H]1C5.Cl` [NALOXONE HYDROCHLORIDE] yielded an AD50 (Mus musculus [1]) of 0.03 mg/kg and an LD50 [2] of 286 mg/kg.

`Cl.O=C1CC[C@@]2(O)[C@H]3Cc4ccc(O)c5c4[C@@]2(CCN3C[C@@H]2CCCO2)[C@H]1O5` showed an AD50 (Mus musculus [1]) of 5 mg/kg and an LD50 [2] of 810 mg/kg.

Work on `CC(C)=CCN1CCC2(C)c3cc(O)ccc3CC1C2C.Cl` (stereo not given) [PENTAZOCINE HYDROCHLORIDE] yielded an AD50 (Mus musculus [1]) of 8 mg/kg, an LD50 [2] of 220 mg/kg and an ED50 (Mus musculus [3]) of 1.4 mg/kg.

In the case of `Cl.O=C1CC[C@@]2(O)[C@H]3Cc4ccc(O)c5c4[C@@]2(CCN3C[C@H]2CCCO2)[C@H]1O5`, the “Ratio ED50” value (Mus musculus [4]) is reported as 25, the AD50 (Mus musculus [1]) is reported as 4 mg/kg and the LD50 [2] is reported as 955 mg/kg. The ED50 (Mus musculus [3]) was 0.02 mg/kg, the ED50 (Mus musculus [5]) was 200 mg/kg and the “Ratio LD50/ED50” value (Mus musculus [6]) was 47750. The ED50 (Mus musculus [7]) was 1.9 mg/kg.

With `CN1CC[C@]23c4c5ccc(O)c4O[C@H]2[C@@H](O)C=C[C@H]3[C@H]1C5.Cl` [MORPHINE HYDROCHLORIDE] the ED50 (Mus musculus [3]) was 0.5 mg/kg, the ED50 (Mus musculus [5]) was 11 mg/kg and the ED50 (Mus musculus [7]) was 1.2 mg/kg.

`C=CCN1CC[C@]23c4c5ccc(O)c4O[C@H]2[C@@H](O)C=C[C@H]3[C@H]1C5.Cl` [NALORPHINE HYDROCHLORIDE] showed an AD50 (Mus musculus [1]) of 1 mg/kg, an LD50 [2] of 560 mg/kg and an ED50 (Mus musculus [3]) of 0.5 mg/kg.
